The source of these data is ChEMBL document CHEMBL3352788, “Characterization of selective exosite-binding inhibitors of matrix metalloproteinase 13 that prevent articular cartilage degradation in vitro” (J Med Chem, 2014).

Data set [1] deals with T1, CYP2C8 (Homo sapiens, UniProt P10632). Briefly: Inhibition of CYP2C8 (unknown origin) using amodiaquine substrate at 2.5 uM. The settings on record: probe amodiaquine. The format is ADME. In a few lines:
(§1)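 Human liver microsomes with probe substrate and an NADPH-regenerating system in 0.1 M potassium phosphate pH 7.4 at 37 °C, run in duplicate. Inhibitor at 0–20 μM (0–2.5 μM for one compound), eight concentrations. Reactions were stopped with acetonitrile/formic acid containing isotope-labelled internal standard, and metabolite area ratios were compared with and without inhibitor. IC50 was taken by linear interpolation between bracketing concentrations.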

Another data set deals with CYP3A4 (Homo sapiens, UniProt P08684). Briefly: Inhibition of CYP3A4 (unknown origin) using testosterone substrate at 2.5 uM. The data set is classed as ADME. The settings on record: probe testosterone. In a few lines: as §1
Data set [2] has as its target T2, CYP2B6 (Homo sapiens, UniProt P20813). Kind of data set: Inhibition of CYP2B6 (unknown origin) using bupropion substrate at 2.5 uM. The data set is classed as ADME. The settings on record: probe bupropion. In a few lines:
as §1

Data set [3] has as its target T3, CYP2C19 (Homo sapiens, UniProt P33261). Briefly: Inhibition of CYP2C19 (unknown origin) using (S)-mephentoin substrate at 2.5 uM. The settings on record: probe (S)-mephentoin. The data set is classed as ADME. The procedure, abridged: as §1
In data set [4] the target is T4, CYP1A2 (Homo sapiens, UniProt P05177). Kind of data set: Inhibition of CYP1A2 (unknown origin) using tacrin substrate at 2.5 uM. The format is ADME. The following applies: probe tacrin. In a few lines:
as §1

In data set [5] the target is T5, CYP2D6 (Homo sapiens, UniProt P10635). Kind of data set: Inhibition of CYP2D6 (unknown origin) using dextromethophan substrate at 2.5 uM. The settings on record: probe dextromethophan. The format is ADME. In a few lines: as §1
Data set [6] concerns the target T6, Cathepsin K (Homo sapiens) (UniProt P43235).
T6 sequence (whole entry): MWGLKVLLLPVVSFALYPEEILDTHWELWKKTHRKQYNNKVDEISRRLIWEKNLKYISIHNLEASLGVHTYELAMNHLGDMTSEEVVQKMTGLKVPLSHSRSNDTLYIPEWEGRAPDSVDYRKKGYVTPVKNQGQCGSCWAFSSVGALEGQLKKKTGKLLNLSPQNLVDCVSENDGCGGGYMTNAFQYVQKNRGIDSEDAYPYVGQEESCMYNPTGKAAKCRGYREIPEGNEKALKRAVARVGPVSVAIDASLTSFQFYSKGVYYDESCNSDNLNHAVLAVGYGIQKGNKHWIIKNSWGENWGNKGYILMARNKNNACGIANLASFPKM
Kind of data set: Inhibition of recombinant human cathepsin K using HHQKLVFFAE substrate at up to 5 uM after 3 hrs. In a few lines:
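Outsourced microfluidic protease panel. Compound was preincubated with each protease for 30 min at 25 °C, then peptide substrate was added for 3 h at 25 °C and quenched with SDS/EDTA/iodoacetate. Substrate-to-product conversion was measured on LabChip. Compounds were tested singly in a 12-point 3-fold dilution series, top 20 μM (5 μM for two reference compounds).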

Data set [7] concerns the target T7, CYP2C9 (Homo sapiens, UniProt P11712). Briefly: Inhibition of CYP2C9 (unknown origin) using diclofenac substrate at 2.5 uM. The format is ADME. The following applies: probe diclofenac. The procedure, abridged: as §1
In data set [8] the target is T1, CYP2C8. Kind of data set: Inhibition of CYP2C8 (unknown origin) using amodiaquine substrate at 20 uM. The format is ADME. The settings on record: probe amodiaquine. In a few lines: as §1
Data set [9] addresses T7, CYP2C9. Kind of data set: (§2) Inhibition of CYP2C9 (unknown origin) using diclofenac substrate at 20 uM. The settings on record: probe diclofenac. The data set is classed as ADME. In a few lines:
as §1

Data set [10] deals with T5, CYP2D6. Kind of data set: (§3) Inhibition of CYP2D6 (unknown origin) using dextromethophan substrate at 20 uM. The data set is classed as ADME. The following applies: probe dextromethophan. The procedure, abridged:
as §1

Data set [11] addresses T4, CYP1A2. Kind of data set: (§4) Inhibition of CYP1A2 (unknown origin) using tacrin substrate at 20 uM. The data set is classed as ADME. The following applies: probe tacrin. The procedure, abridged: as §1
Another data set addresses Cytochrome P450 3A4 (Homo sapiens, UniProt P08684). Kind of data set: Inhibition of CYP3A4 (unknown origin) using testosterone substrate. The data set is classed as ADME. In a few lines:
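Reactions stopped with acetonitrile/0.1% formic acid plus labelled internal standard. Metabolite measured by LC-MS area ratio. IC50 by linear interpolation.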

The target of data set [12] is T2, CYP2B6. Briefly: (§5) Inhibition of CYP2B6 (unknown origin) using bupropion substrate at 20 uM. The format is ADME. The following applies: probe bupropion. The procedure, abridged:
as §1

For data set [13], the target named is T3, CYP2C19. Kind of data set: (§6) Inhibition of CYP2C19 (unknown origin) using (S)-mephentoin substrate at 20 uM. The data set is classed as ADME. The settings on record: probe (S)-mephentoin. The procedure, abridged:
as §1

For another data set, the system named is Liver microsome. Kind of data set: Half life in human liver microsomes by LC-MS/MS analysis. The data set is classed as ADME. In a few lines:
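Compound at 1 μM with 1 mg/mL liver microsomes in 100 mM potassium phosphate pH 7.4 at 37 °C with shaking. Reaction started with 1 mM NADPH (final). Aliquots were taken at 0, 5, 10, 20, 40 and 60 min and quenched in acetonitrile. Parallel incubations without NADPH were run.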
(In general: Microsomes from liver hold many membrane-bound enzymes, among them those of drug oxidation.)

For another data set, the target named is Cytochrome P450 2C9 (Homo sapiens, UniProt P11712). The description is as §2. The data set is classed as ADME. The settings on record: 20 µM. The procedure, abridged: as §1
The next data set addresses Cytochrome P450 2D6 (Homo sapiens, UniProt P10635). The data set is described as §3. The data set is classed as ADME. The following applies: 20 µM. In a few lines:
as §1

The target of another data set is T8, Cytochrome P450 1A2 (Homo sapiens, UniProt P05177).
T8 sequence (P05177 whole entry): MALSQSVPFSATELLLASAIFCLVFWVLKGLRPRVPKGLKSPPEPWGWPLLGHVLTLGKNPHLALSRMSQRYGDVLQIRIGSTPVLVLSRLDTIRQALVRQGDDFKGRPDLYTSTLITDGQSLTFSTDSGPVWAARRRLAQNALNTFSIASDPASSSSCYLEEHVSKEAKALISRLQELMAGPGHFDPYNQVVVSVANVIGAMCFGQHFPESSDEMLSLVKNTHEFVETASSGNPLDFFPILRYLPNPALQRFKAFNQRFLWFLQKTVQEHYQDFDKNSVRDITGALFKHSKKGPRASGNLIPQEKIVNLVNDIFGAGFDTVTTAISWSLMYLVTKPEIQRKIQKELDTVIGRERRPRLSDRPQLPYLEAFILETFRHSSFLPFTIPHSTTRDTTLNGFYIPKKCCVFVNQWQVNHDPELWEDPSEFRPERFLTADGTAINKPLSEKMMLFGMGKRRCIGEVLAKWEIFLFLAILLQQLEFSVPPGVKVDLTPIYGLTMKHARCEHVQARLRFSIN
The description is as §4. The format is ADME. The settings on record: 20 µM. In a few lines: as §1

A further data set addresses T9, Cytochrome P450 2B6 (Homo sapiens, UniProt P20813).
T9 sequence (P20813 whole entry): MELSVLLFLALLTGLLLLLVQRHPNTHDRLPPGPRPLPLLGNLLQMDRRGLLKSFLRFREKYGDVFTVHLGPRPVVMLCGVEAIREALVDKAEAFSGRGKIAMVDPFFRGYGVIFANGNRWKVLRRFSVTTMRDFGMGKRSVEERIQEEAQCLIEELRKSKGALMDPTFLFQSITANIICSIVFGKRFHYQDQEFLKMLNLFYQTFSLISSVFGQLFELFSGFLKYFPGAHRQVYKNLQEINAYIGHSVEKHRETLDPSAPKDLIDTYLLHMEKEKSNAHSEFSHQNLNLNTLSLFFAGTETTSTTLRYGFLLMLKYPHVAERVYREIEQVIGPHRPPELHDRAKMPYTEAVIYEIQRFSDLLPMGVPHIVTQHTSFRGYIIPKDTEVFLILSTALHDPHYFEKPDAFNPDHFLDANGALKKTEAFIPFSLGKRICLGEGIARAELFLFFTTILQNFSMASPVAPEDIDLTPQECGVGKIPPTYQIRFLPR
Described as §5. The data set is classed as ADME. The settings on record: 20 µM. In a few lines:
as §1

For the next data set, the target named is Cytochrome P450 2C19 (Homo sapiens, UniProt P33261). Described as §6. The format is ADME. The following applies: 20 µM. In a few lines:
as §1

T7 sequence (P11712 whole entry): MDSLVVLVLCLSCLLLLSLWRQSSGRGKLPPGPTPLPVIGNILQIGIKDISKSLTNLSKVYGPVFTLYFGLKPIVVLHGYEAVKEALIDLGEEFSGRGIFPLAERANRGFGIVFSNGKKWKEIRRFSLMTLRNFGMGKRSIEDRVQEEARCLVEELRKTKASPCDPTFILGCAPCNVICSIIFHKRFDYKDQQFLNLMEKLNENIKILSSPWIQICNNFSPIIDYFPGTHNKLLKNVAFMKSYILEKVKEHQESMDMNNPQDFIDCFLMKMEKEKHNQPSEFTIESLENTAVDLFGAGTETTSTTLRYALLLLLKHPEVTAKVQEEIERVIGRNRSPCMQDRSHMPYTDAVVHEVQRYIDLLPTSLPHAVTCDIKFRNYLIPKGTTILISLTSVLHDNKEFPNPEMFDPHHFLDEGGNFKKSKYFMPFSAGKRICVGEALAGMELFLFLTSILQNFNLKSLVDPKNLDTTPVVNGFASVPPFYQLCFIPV
T3 sequence (P33261 whole entry): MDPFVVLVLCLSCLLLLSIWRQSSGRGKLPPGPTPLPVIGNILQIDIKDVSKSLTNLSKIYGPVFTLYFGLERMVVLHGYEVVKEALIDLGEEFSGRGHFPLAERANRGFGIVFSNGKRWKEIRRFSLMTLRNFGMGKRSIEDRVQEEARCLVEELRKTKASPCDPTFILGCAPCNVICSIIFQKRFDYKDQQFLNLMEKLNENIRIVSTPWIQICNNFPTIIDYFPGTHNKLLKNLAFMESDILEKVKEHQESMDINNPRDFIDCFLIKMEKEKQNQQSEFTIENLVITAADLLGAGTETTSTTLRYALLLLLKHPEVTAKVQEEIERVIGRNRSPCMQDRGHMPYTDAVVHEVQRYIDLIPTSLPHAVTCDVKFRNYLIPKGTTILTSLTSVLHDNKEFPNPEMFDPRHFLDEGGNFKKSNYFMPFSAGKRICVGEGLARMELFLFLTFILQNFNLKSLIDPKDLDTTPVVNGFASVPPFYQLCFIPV
Chain of Cytochrome P450 3A4 (P08684 whole entry): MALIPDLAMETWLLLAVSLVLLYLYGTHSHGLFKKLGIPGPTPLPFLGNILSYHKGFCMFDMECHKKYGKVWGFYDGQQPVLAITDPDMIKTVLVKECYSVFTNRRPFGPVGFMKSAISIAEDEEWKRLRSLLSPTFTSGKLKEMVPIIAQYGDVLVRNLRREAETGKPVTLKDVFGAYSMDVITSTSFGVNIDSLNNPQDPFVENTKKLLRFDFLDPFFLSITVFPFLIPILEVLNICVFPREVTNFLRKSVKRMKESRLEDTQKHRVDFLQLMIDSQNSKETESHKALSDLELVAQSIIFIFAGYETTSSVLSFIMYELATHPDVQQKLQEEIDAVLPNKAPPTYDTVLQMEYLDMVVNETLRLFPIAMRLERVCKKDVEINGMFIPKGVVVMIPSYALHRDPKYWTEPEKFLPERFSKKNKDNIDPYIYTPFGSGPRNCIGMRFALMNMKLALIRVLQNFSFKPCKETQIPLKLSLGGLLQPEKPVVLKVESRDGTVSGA
T5 sequence (P10635 whole entry): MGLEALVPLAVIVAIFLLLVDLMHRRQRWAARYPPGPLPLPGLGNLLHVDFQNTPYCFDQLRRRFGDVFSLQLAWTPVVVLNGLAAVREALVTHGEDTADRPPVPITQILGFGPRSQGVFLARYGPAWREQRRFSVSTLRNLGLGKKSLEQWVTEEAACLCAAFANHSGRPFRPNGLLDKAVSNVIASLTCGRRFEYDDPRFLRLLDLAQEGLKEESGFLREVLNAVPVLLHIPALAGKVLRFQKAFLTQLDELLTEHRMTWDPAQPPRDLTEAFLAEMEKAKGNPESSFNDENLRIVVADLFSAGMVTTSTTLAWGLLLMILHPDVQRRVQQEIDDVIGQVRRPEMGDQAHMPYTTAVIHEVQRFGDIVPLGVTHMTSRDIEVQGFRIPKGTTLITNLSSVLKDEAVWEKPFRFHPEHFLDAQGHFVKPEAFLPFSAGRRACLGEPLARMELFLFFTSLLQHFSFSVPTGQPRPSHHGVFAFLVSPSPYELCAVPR
T1 sequence (P10632 whole entry): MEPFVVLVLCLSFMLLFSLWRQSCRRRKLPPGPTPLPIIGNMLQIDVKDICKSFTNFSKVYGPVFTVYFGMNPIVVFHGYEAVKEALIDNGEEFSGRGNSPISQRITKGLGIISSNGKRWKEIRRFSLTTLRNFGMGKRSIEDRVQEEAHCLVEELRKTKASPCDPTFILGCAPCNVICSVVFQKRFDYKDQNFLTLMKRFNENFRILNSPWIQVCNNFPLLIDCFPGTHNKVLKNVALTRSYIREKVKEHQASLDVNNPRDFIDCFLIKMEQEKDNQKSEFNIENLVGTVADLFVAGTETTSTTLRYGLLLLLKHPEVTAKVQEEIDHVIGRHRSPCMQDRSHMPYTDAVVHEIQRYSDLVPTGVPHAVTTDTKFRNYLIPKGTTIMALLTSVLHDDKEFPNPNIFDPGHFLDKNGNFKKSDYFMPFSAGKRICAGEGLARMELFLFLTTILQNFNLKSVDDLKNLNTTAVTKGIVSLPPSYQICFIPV
Chain of Cytochrome P450 2C9 (P11712 whole entry): as the sequence (P11712 whole entry) above
Chain of Cytochrome P450 2C19 (P33261 whole entry): as the sequence (P33261 whole entry) above
Chain of CYP3A4 (P08684 whole entry): as the sequence (P08684 whole entry) above
Chain of Cytochrome P450 2D6 (P10635 whole entry): as the sequence (P10635 whole entry) above

For `Cn1c(=O)n(Cc2ccc(C(=O)O)cc2)c(=O)c2cc(C#CCc3ccccc3)ccc21`, the inhibition (in general, the change of the read-out against control, counted positive when it falls) at 2.5 µM against CYP2C8 [1] was under 50%; against CYP3A4, under 50%; against CYP2B6 [2] it was under 50%; on CYP2C19 [3] it was under 50%; against CYP1A2 [4], 17%; against CYP2D6 [5], under 50%. The molecule also yielded an inhibition at 2.5 µM against CYP2C9 [7] of under 50%. Moreover, in [6], the inhibition was over 10%.
Regarding `COC(=O)c1ccc(CSc2nc3c(c(=O)[nH]2)CCC3)cc1`, the inhibition at 20 µM on CYP2C8 [8] is under 50%; against CYP2C9 [9], 17%; on CYP2D6 [10], under 50%; at CYP1A2 [11], 29%; against CYP2B6 [12], under 50%; at CYP2C19 [13] it was under 50%. Besides, the IC50 – broadly, the concentration needed to halve the response being measured – against Cytochrome P450 3A4 is over 20 µM.
On Cytochrome P450 3A4, `Oc1nc(SCc2ccc(Cl)cc2)nc2c1CCC2` registered an IC50 of over 20 µM. In the data set on Liver microsome, the t1/2 was found to be 10.4 min.
Consider `Cc1cc(CNC(=O)c2cc(C(=O)NCc3ccc(F)c(C)c3)ncn2)ccc1F`, for which the inhibition (INH) against Cytochrome P450 2C9, at Cytochrome P450 2D6, against Cytochrome P450 1A2, on Cytochrome P450 2B6 and at Cytochrome P450 2C19 was over 10% throughout. In addition, the inhibition in data set [6] is under 10%.
